Measurements published in ChEMBL document CHEMBL1144695, “Synthesis and evaluation of novel polyaminocarboxylate-based antitumor agents” (J Med Chem, 2008).

Key:
HeLa = assay: Cytotoxicity against human HeLa cells after 72 hrs by MTS assay; type: functional, cell-based
Outline: (§1)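 Cells attached 24 h before dosing: HeLa at 2000 cells/well in MEM with 10% FBS, and HT29 at 5000 cells/well in RPMI-1640 with 10% FBS. At least five serial dilutions were added for 72 h at 37 °C in 5% CO2. MTS/PMS was then added for 3 h and absorbance read at 490 nm, relative to untreated solvent controls. Runs were at least triplicate, and IC50 came from nonlinear regression.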

HT-29 = assay: Cytotoxicity against human HT29 cells after 72 hrs by MTS assay; type: functional, cell-based; conditions: HT-29, 72 h; outline: as §1
MRC5 = assay: Induction of proliferation in human MRC5 cells; type: functional; parameters: unit: fraction of untreated control
Outline: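 Normal MRC-5 lung fibroblasts were grown in EMEM with 10% FBS, seeded at 5000 cells/well and allowed 24 h to attach. Chelators at 50 µM were given for 72 h at 37 °C in 5% CO2. Read-out was MTS/PMS for 3 h, with absorbance at 490 nm expressed as a fraction of untreated solvent controls. Runs were at least triplicate.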

Compound | IC50 (HeLa) [µM] | IC50 (HT-29) [µM] | Activity (MRC5)
O=C(O)CNCCN1CCN(CC(=O)O)CCN(CC(=O)O)CC1 | 5.7 | 4.7 | 2
O=C(O)CN1CCN(CCN(CC(=O)O)Cc2ccc([N+](=O)[O-])cc2)CCN(CC(=O)O)CC1 | 8.4 | 6.8 | 2
O=C(O)CN1CCN(CCN(CC(=O)O)CC(=O)O)CCN(CC(=O)O)CC1 |  | 7.3 | 2
O=C(O)CN1CCN(CC(=O)O)CCN(CC(Cc2ccc([N+](=O)[O-])cc2)N(CC(=O)O)CC(=O)O)CC1 (stereo unspecified) | > 100 | 45.7 | 
CC(=O)N(O)CCCCCNC(=O)CCC(=O)N(O)CCCCCNC(=O)CCC(=O)N(O)CCCCCN [DEFEROXAMINE] | > 50 | 36.1 | 
O=C(O)CNC(Cc1ccc([N+](=O)[O-])cc1)CN1CCN(CC(=O)O)CCN(CC(=O)O)CC1 (stereo unspecified) | 7.1 | 5 | 2
O=C(O)CN1CCN(CCN(CC(=O)O)Cc2ccccc2)CCN(CC(=O)O)CC1 | 4.4 | 2.6 | 2
O=C(O)CNC(Cc1ccc(Nc2ccc([N+](=O)[O-])c3nonc23)cc1)CN1CCN(CC(=O)O)CCN(CC(=O)O)CC1 (stereo unspecified) |  |  | 2
O=C(O)CN(CCN(CC(=O)O)CC(=O)O)CCN(CC(=O)O)CC(=O)O [PENTETIC ACID] | 264 | 39.1 | 
